In assay [1] the test system is AbC1 cell line derived from Bomirski hamster melanoma. Briefly: [3H]-thymidine incorporation. It is filed as cell-based.
For another assay, the system named is HaCaT keratinocytes. The experiment in a line: Proliferation of HaCaT keratinocytes. It is filed as cell-based, human. Conditions: for EC50: read-out: EC50, inhibition of proliferation.
Another assay relates to melanoma SKMEL-188. The experiment in a line: Colony forming assay. It counts as cell-based, human. Conditions: SKMEL-188, 0.1, 10 and 1000 nM, 6-10 days. A digest of the protocol: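 SKMEL-188 cells were plated at 500 cells/well in 12-well plates in F10 medium with charcoal-stripped FBS and antibiotic-antimycotic, at 37°C in 5% CO2. They were treated at 0.1, 10 and 1000 nM, with matched ethanol dilution as vehicle control, and grown 6–10 days. Colonies were stained with 0.1% […], then counted and sized from photographs. CFU = colonies/cells plated ×100. Mean ± SEM, n=3 or 4.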

A further assay deals with SKMEL-188 cells. The experiment in a line: [3H]-thymidine incorporation. Conditions: SKMEL-188, 72 h, [3H]-thymidine last 4 h. It is filed as cell-based, human. A digest of the protocol:
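SKMEL-188 cells were grown in Ham's F-10 with 5% charcoal-treated FBS and synchronized at G0/G1 in serum-free medium. Compounds were added in fresh medium with 5% charcoal-treated FBS for 72 h. [3H]-thymidine (88.0 Ci/mmol) was present at 0.5 μCi/ml final for the last 4 h. Cells were precipitated with 10% TCA and counted by liquid scintillation. Mean ± SD, n=4; one-way ANOVA and t-test.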
(Dividing cells build labelled thymidine or BrdU into new DNA.)

The target in the next assay is T1, VDR-EGFP fusion protein (Homo sapiens, UniProt P11473).
T1 sequence (P11473 1-427): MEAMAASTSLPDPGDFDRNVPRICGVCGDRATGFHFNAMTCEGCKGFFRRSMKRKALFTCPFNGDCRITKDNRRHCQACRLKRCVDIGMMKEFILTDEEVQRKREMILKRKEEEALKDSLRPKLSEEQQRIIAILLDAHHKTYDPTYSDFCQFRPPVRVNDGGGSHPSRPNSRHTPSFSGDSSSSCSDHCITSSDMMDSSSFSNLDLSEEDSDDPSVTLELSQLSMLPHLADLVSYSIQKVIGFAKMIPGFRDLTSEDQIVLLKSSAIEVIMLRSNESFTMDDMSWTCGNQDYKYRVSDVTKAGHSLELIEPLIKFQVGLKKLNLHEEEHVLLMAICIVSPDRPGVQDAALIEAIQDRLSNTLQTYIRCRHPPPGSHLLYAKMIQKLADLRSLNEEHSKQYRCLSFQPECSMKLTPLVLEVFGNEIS
The experiment in a line: VDR translocation into the nucleus. It counts as cell-based. Particulars: SKMEL-188 transduced with pLenti-CMV-VDR-EGFP, 10 nM, 90 min. The essentials:
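SKMEL-188 cells were stably transduced with a lentiviral CMV-driven VDR-EGFP fusion construct (10 MOI, 6 μg/ml polybrene). They were exposed to compound for 90 min, fixed in 4% paraformaldehyde, mounted and examined by fluorescence microscopy. In at least 10 fields, cells with fluorescent nuclei were counted and expressed as % of total cells. Student's t-test.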

Each structure is given as a SMILES string. Where two headings read alike, the source gives them in different places.

Turning to `C[C@]12CC[C@@H]3C(=CC=C4C[C@@H](O)CC[C@]43C)[C@@H]1CC[C@@H]2C(=O)CO` [21(OH)pL, 3β,21-Dihydroxy-9β,10α-pregna-5,7-dien-20-one], the entries for the “inhibition of DNA synthesis” value (in assay [1]; in the assay with SKMEL-188 cells) were “efficiently inhibited DNA synthesis” and “highest inhibitory potency”, respectively. Further, in the assay with HaCaT keratinocytes, the “effect on proliferation of HaCaT cells” value was “no effect”. Also, in the assay on HaCaT keratinocytes (Homo sapiens), the EC50 is over 1000 nM. Besides, in the assay with melanoma SKMEL-188, the “inhibition of colony formation” value is given as “less potent inhibitory effect”. In addition, the “translocation of VDR-GFP fusion protein into the nucleus” value (from here on “translocation”) at VDR-EGFP fusion protein is “significantly lower”.
As for `C[C@]12CC[C@H]3C(=CC=C4C[C@@H](O)CC[C@@]43C)[C@@H]1CC[C@@H]2C(=O)CO` [21(OH)7DHP, 3β, 21-Dihydroxypregna-5,7-dien-20-one], the “effect on proliferation of HaCaT cells” value with HaCaT keratinocytes is recorded as “no effect”. For the same molecule, the EC50 with HaCaT keratinocytes (Homo sapiens) is over 1000 nM. For the same molecule, in the assay with SKMEL-188 cells, the “inhibition of DNA synthesis” value is “inhibited DNA synthesis”. Also, the “translocation” value on VDR-EGFP fusion protein is on record as “induced translocation”.
As for `C=C1/C(=C\C=C2/CCC[C@]3(C)[C@@H]([C@H](C)CCCC(C)(C)O)CC[C@@H]23)C[C@@H](O)C[C@@H]1O` [1,25(OH)2D3, reference compound], in the assay on HaCaT keratinocytes (Homo sapiens), the EC50 stood at 180 nM.
With `C=C1CC[C@H](O)C/C1=C/C=C1\CCC[C@]2(C)[C@@H](C(=O)CO)CC[C@@H]12` [21(OH)pD, (5Z,7E)-3β,21-Dihydroxy-9,10-secopregna-5,7,10(19)-trien-20-one], the EC50 with HaCaT keratinocytes stood at 40 nM. For the same molecule, the “inhibition of colony formation” value in the assay with melanoma SKMEL-188 is reported as “best inhibition”. For the same molecule, the “inhibition of DNA synthesis” value with SKMEL-188 cells is on record as “inhibited DNA synthesis”. Also, the “translocation” value on VDR-EGFP fusion protein is “efficient translocation”.

For the origin of these results see article PMC3005096 (Steroids, 2010).
